Test results as given in PMC8049015 (Journal of Clinical Pharmacology, 2020).
Like-named read-outs stand apart in the source and are kept apart here. Marks after values point to notes of the source that are not given here.

What was measured:
[1] = test system: subjects with moderate to severe atopic dermatitis; assay: Phase 2b dose‐ranging study, observed efficacy in week 16; assay type: in vivo, human; settings: week 16, NRI
[2] = test system: subjects with moderate to severe atopic dermatitis; assay: Exposure‐response logistic regression models; assay type: in vivo, human; settings: logit scale; week 16, NRI; estimate
In short: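 Week-16 EASI-75, EASI-90 and IGA 0/1 responses from 167 phase 2b adults were each fitted by logistic regression with an Emax link, with estimates on the logit scale. The exposure was individual steady-state Cavg from empirical Bayesian population-PK parameters. Drug effect was tested by likelihood ratio at P < .01. Covariates were selected stepwise (entry P < .01, removal P < .001). Models were chosen by AIC, fit and precision.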

[3] = assay type: in vivo, human; settings: steady state, median (5th to 95th percentiles), model‐predicted
In short: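 Plasma exposures at steady state over a dosing interval (median, 5th–95th percentiles) were predicted by a 2-compartment population-PK model for the oral extended-release once-daily regimens. Absorption was mixed zero- and first-order with a lag time. Sparse samples from weeks 2 and 4 (predose) and weeks 8, 12 and 16 (any time) were assayed by validated LC-MS.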

[4] = test system: subjects with moderate to severe atopic dermatitis; settings: week 16, placebo 23%, cited from earlier work
[5] = cited from earlier work
[6] = test system: subjects with moderate to severe RA; settings: cited from earlier work
[7] = 7.5, 15, 30 mg once daily, 16 weeks; cited from earlier work
[8] = test system: moderate to severe atopic dermatitis; settings: phase 3 studies; cited from earlier work
[9] = 15 mg once daily extended‐release

Question: With `CC[C@@H]1CN(C(=O)NCC(F)(F)F)C[C@@H]1c1cnc2cnc3[nH]ccc3n12` [upadacitinib] as the molecule, how does the “Observed percentage of subjects achieving EASI‐75” value ([1]; 7.5 mg once daily) read?
Answer: Its value is “[29] %”.

Question: And the “Observed percentage of subjects achieving EASI‐90” value ([1]; 7.5 mg once daily)?
Answer: The value was “[14] %”.

Question: What about the “Observed percentage of subjects achieving IGA 0/1” value ([1]; 7.5 mg once daily) of the same molecule?
Answer: Its value is “[14] %”.

Question: What about the “Observed percentage of subjects achieving EASI‐90” value ([1]; 15 mg once daily) of the same molecule?
Answer: The value was “[26] %”.

Question: What about the “Observed percentage of subjects achieving IGA 0/1” value ([1]; 15 mg once daily) of the same molecule?
Answer: Its value is “[31] %”.

Question: And the “Observed percentage of subjects achieving EASI‐90” value ([1]; 30 mg once daily)?
Answer: The value was “[50] %”.

Question: What about the “Observed percentage of subjects achieving IGA 0/1” value ([1]; 30 mg once daily) of the same molecule?
Answer: The value was “[50] %”.

Question: And the “Emax, probability of achieving EASI‐75” value [2]?
Answer: The value was 5.35 (17% ^a ).

Question: What about the “Emax, probability of achieving EASI‐90” value [2] of the same molecule?
Answer: The value was 6.2 (13% ^a ).

Question: What about the “Emax, probability of achieving IGA 0/1” value [2] of the same molecule?
Answer: The value was 5.78 (12% ^a ).

Question: And the Cmin ([3]; 7.5 mg once daily extended‐release)?
Answer: Its Cmin is 2.0 (0.56‐6.2) ng/mL.

Question: What about the Cmax [3, 9] of the same molecule?
Answer: The Cmax was 41.2 (27.7‐65.8) ng/mL.

Question: What about the Cmin [3, 9] of the same molecule?
Answer: The Cmin was 2.7 (1.2‐11.3) ng/mL.

Question: And the Cmin ([3]; 30 mg once daily extended‐release)?
Answer: The Cmin was 6.6 (2.1‐22.1) ng/mL.

Question: What about the “Mean improvement in EASI from baseline” value ([4]; 7.5 mg once daily) of the same molecule?
Answer: The value was 39%.

Question: What about the “Mean improvement in EASI from baseline” value ([4]; 15 mg once daily) of the same molecule?
Answer: Its value is 62%.

Question: And the “Mean improvement in EASI from baseline” value ([4]; 30 mg once daily)?
Answer: The value was 74%.

Question: What about the “Oral bioavailability of the extended‐release tablet relative to the same dose of the immediate‐release formulation” value [5] of the same molecule?
Answer: The value was 76%.

Question: What about the “Dose proportionality of plasma exposure” value ([5]; over the evaluated dose range across clinical studies) of the same molecule?
Answer: Its value is “approximately dose proportional”.

Question: What about the “Accumulation with repeated dosing” value ([5]; twice daily immediate‐release or once daily extended‐release) of the same molecule?
Answer: The value was “no significant accumulation”.

Question: And the “Estimated increase in the percentage of subjects achieving ACR 20/50/70 responses or DAS‐28 low disease activity and clinical remission, 30 mg once daily compared with 15 mg once daily exposures” value [6]?
Answer: Its value is < 5%.

Question: And the “Dose relationship for serious infections or overall incidence of adverse events” value [7]?
Answer: The value was “no dose relationship was observed”.

Question: What about the “Dose‐limiting safety events” value [7] of the same molecule?
Answer: The value was “No dose‐limiting safety events were observed”.

Question: For dupilumab, which “Patients who achieved no or almost no disease activity” value [8] is on record?
Answer: Its value is < 40%.
